Rows were chosen to be rich in hits. Some 2.6% of all compounds tested hit in one or more screens of this group.
UCH37 DUB inh = inhibitors of human deubiquitinating enzyme UCH37; purified proteasome/UCH37, Ub-AMC cleavage fluorescence; inhibition, % (test concentration not listed); 330,000 compounds, 0.33% hits; AID 588478;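 active means mean inhibition over replicate wells above about 20%, limit read from the data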;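 further: 0% = compound-free wells with enzyme and 100% = wells lacking proteasome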
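Reagent: Ub-AMC substrate; assay system: Proteasome-associated human UCH37 deubiquitinase; controls: no-proteasome and no-compound wells; read-out: % inhibition of Ub-AMC cleavage fluorescence; timing: 30 min preincubation with enzyme, 25 min cleavage at room temperature; signal: AMC fluorescence from Ub-AMC cleavage, excitation 355 nm, emission 460 nm; buffer or medium: Tris-HCl pH 7.4 plus ovalbumin, ATP-MgCl2, DTT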
NSD2 inh = NSD2 (human) methyltransferase inhibition | O96028 | inhibition, % at 12.5 µM | NSD2 peptide methylation, AlphaScreen, 120 min | 310,000 compounds, 0.54% hits; in the data active means inhibition above about 50%
SIRT5 block = inhibitors of human sirtuin-5 desuccinylase; Purified SirT5, succinyl-peptide AMC, trypsin-coupled fluorescence; inhibition, % at 15 µM; 330,000 compounds, 1.1% hits; in the data active means inhibition above about 15%
FGF22 binding = FGF22 (human) thermal shift binding | 340,000 compounds, 1.5% hits | recombinant FGF22 thermal shift, SYPRO orange fluorescence; percent of sucrose octasulfate shift, DMSO zero | AID 651658 | activity (Tm shift, normalised), % at 9.99 µM;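 active means mean Tm shift, scaled 0 neutral to 100 positive control, at about 1.3% or above, every replicate too, limit read from the data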
Target sequence (Q9HCT0 whole entry, looked up): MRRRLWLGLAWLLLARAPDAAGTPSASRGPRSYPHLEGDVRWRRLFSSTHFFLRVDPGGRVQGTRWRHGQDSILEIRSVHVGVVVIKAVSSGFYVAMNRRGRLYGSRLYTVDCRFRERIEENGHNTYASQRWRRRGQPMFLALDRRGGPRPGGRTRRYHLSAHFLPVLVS
Casp6 inh = inhibitors of human caspase-6 | inhibition, % at 12.5 µM | P55212 | 350,000 compounds, 0.53% hits | purified caspase-6, Z-VEID-R110 cleavage fluorescence;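 active means mean inhibition across replicates at least about 35%, with every replicate also reaching that limit, limit read from the data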;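 further: 0% = median of neutral control wells and 100% = no fluorescence left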
Target sequence (P55212 24-179 limits assumed): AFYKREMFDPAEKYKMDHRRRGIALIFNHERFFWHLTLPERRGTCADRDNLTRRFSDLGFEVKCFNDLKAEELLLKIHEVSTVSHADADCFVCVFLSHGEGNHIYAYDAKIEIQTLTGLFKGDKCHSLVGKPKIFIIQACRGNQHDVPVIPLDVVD
Target sequence (P55212 194-293 limits assumed): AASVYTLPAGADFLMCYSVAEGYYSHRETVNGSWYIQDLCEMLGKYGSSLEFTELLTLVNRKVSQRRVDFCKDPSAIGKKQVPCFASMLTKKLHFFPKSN
* hit, by the source's call; . = not tested or not shown.

SMILES | UCH37 DUB inh | NSD2 inh | SIRT5 block | FGF22 binding | Casp6 inh
CC=Cc1ccc2n(c1=O)C[C@H]1[C@H](CO)[C@@H](C(=O)N[C@@H](C)c3ccccc3)[C@@H]2N1Cc1ccncc1 (mixture of isomers) | . | . | -7 | 16* | 1
COc1ccc(Cl)cc1C(=O)NNC(=O)CCNC(=O)c1ccccc1 | . | . | . | 44* | -1
Cc1ccc(C(=O)n2nc(-c3cccnc3)nc2N)cc1 | 2 | 1 | . | . | .
O=C(c1ccc2c(c1)OCO2)N1C[C@@H]2N[C@H](C1)C2c1ccc(-c2cccnc2)cc1 (stereo partly drawn) | . | . | -2 | . | 0
CCOC(=O)Cc1csc(NC(=O)COc2ccc(C)cc2)n1 | -3 | -1 | 0 | 43* | 1
CO[C@@H](CN(C)C(=O)c1cnccn1)[C@@H](C)CN([C@H](C)CO)S(=O)(=O)c1ccc(Cl)cc1 | . | . | -2 | 0 | 2
Cc1ccc2c(c1)CO[C@@]21O[C@H](CCO)C[C@H](O)[C@H]1O | . | . | 23* | 0 | 0
CN(CC(=O)N1CCN(C2CCCCC2)CC1)S(=O)(=O)c1cccc2nsnc12 | 2 | -3 | 22* | . | -1
C[C@@H]1CN([C@H](C)CO)C(=O)c2cccc(NC(=O)c3ccc(-c4nccs4)cc3)c2O[C@H]1CN(C)Cc1ccc(C(=O)O)cc1 | . | . | 2 | 1 | -5
Cc1ccc(-c2ccc3c(c2)O[C@@H](CN(C)Cc2ccncc2)[C@@H](C)CN([C@H](C)CO)S3(=O)=O)cc1 | . | . | 2 | 0 | 1
C[C@@H]1CCCCO[C@H](CN(C)C(=O)Nc2ccc3c(c2)OCO3)[C@@H](C)CN([C@H](C)CO)C(=O)c2cc(NC(=O)NC3CCCCC3)ccc2O1 | . | . | . | 0 | .
COc1ccc(C(=O)N(C)Cc2ccccc2)cc1Br | 3 | -4 | 18* | 0 | 2
COc1ccc(NC(=O)N(C)C[C@@H]2OCCCC[C@H](C)Oc3ccc(NS(=O)(=O)c4cn(C)cn4)cc3C(=O)N([C@H](C)CO)C[C@H]2C)cc1 | . | . | -1 | 0 | -4
CC(=O)Nc1cccc(Nc2nc(-c3ccccc3F)nc3ccccc23)c1 | -10 | -5 | 4 | 43* | 2
COc1ccc(C=NNC(=O)c2ccc(NC(=O)c3cccc([N+](=O)[O-])c3)cc2)c(C(=O)O)c1OC | 9 | . | . | . | .
Cc1cc(=O)[nH]c(NN=C2CCC(C(C)(C)C)CC2)n1 (stereo not drawn) | -1 | 3 | -2 | 44* | -3
C/C(=N/NC(=O)c1cc(O)c(O)c(O)c1)c1ccc([N+](=O)[O-])cc1 | . | 17 | 3 | 1 | 74*
COc1cc(C(C)=NNc2ccc(C(=O)O)cc2)cc(OC)c1OC | 15 | . | . | . | .
CCc1cc(C(=O)O)c(NC(=O)/C=C/c2ccc(OC)c(OC)c2)s1 | 24* | 4 | 7 | 0 | -3
Cc1noc(C)c1NC(=O)N[C@H]1C=C[C@H](CC(=O)N2CCCCC2)O[C@@H]1CO | . | . | 0 | 0 | -2
CC(=O)N[C@@H]1CC[C@@H](CCNC(=O)C2CCC2)O[C@H]1CO | . | . | 8 | 0 | -4
CCN(C(=O)COC(=O)CNC(=O)c1ccc2ccccc2c1)C1CCS(=O)(=O)C1 (stereo not drawn) | 1 | -8 | -1 | 0 | 47*
O=C(NCCOc1ccccc1)C1CCCCC1 | 4 | 0 | -5 | 43* | 3
O=c1c2ccccc2nc2n1CCC2 | 12 | 3 | . | . | .
CCN(CC)C(=O)C1=C(C)NC(=S)NC1c1ccc(C)s1 (stereo not drawn) | 2 | -3 | 1 | 0 | -2
COc1cccc(S(=O)(=O)N(C)C[C@@H]2Oc3cc(C4=CCCCC4)ccc3S(=O)(=O)N([C@@H](C)CO)C[C@H]2C)c1 | . | . | 22* | 0 | 0
CCCC#Cc1ccc([C@@H]2[C@@H](CO)N3CCCCN(CC4CC4)C[C@H]23)cc1 | . | . | 2 | 0 | -2
CC1=C(C(=O)N2CCOCC2)C(c2ccc(Br)cc2)NC(=S)N1c1ccccc1 (stereo not drawn) | 1 | . | -4 | 0 | -1
COc1ccc(Cl)cc1NC(=S)NNC(=O)c1cccnc1 | 3 | 8 | 3 | 43* | -2

Bioassay records as filed in PubChem BioAssay.
